Results as given in ChEMBL document CHEMBL5543129, “Peptide Inhibitor Targeting the Extraterminal Domain in BRD4 Potently Suppresses Breast Cancer Both In Vitro and In Vivo” (J Med Chem, 2024).
Active and inactive are the calls of the source.

Key:
Format in all cases: functional, cell-based
MCF7 [1] = test: Inhibition of colony formation in human MCF7 cells at 10 uM incubated for 2 weeks by crystal violet staining based assay
In short: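 Cells are seeded at 1 × 10^3/well and treated with peptide (10 μM) for 2 weeks, alone or with JQ1 5 μM, iJMJD6 10 μM, ICI 2.5 μM, or tamoxifen 3 μM (tamoxifen-resistant lines). Colonies are stained with crystal violet, dissolved in 10% acetic acid, and read at 590 nm. Three biological repeats.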

MCF7 [2] = test: Cytotoxicity against human MCF7 cells incubated for 1 week by CellTiter 96 Aqueous One Solution based assay; conditions: time 1.0 weeks
In short: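 Cells (2 × 10^3/well, DMEM + 10% FBS, 37 °C, 5% CO2) treated with a concentration gradient of peptide for 1 week. MTS reagent added for 1 h, absorbance read at 490 nm, EC50 derived.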

MCF7 [3] = test: Inhibition of cell migration in human MCF7 cells at 10 uM incubated for 24 hrs by inverted microscopic assay
In short: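 Cells are seeded at 5 × 10^5/well and scratched at 80–90% confluence. They are kept in serum-free medium with peptide (10 μM); partner agents are JQ1 5 μM, iJMJD6 10 μM, or ICI 2.5 μM. Wound area is imaged by inverted microscope at 0 and 12 or 24 h. Wound closure % = (A0−A1)/A0 × 100. Three biological repeats.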

C[C@]12CC[C@@H]3c4ccc(O)cc4C[C@@H](CCCCCCCCC[S+]([O-])CCCC(F)(F)C(F)(F)F)[C@H]3[C@@H]1CC[C@@H]2O (stereo partly drawn)
active: inhibition (MCF7 [1]) | Activity (MCF7 [2]) | inhibition (MCF7 [3])
